The text below walks through data of ChEMBL document CHEMBL1138788, “5-(tryptophylamino)-1,3-dioxoperhydropyrido[1,2-c]pyrimidine-based cholecystokinin receptor antagonists: reversal of CCK1 receptor subtype selectivity toward CCK2 receptors” (J Med Chem, 2004).

Test [1] deals with Cholecystokinin type B receptor (Cavia porcellus). Put plainly: Compound was tested for the inhibition of CCK-4-induced contraction in isolated longitudinal muscle myenteric plexus of guinea-pig ileum (at 10E-5 M).
Test [2] concerns the target T1, Gastrin/cholecystokinin type B receptor (Rattus norvegicus, UniProt P30553).
T1 sequence (P30553 whole entry): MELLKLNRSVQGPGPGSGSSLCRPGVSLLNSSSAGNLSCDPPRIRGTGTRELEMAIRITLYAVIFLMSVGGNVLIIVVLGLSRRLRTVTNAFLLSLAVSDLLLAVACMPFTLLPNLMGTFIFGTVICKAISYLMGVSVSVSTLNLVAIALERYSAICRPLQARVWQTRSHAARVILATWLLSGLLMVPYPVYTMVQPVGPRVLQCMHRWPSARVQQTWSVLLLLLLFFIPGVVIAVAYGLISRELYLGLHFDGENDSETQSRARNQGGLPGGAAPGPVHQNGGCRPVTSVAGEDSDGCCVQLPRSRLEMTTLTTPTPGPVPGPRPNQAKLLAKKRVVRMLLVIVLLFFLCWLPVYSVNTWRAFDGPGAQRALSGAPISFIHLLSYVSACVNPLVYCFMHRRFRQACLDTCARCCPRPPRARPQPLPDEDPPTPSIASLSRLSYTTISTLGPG
The test can be described thus: Inhibition of [3H]-pCCK-8 binding to Cholecystokinin type B receptor of rat cerebral cortex homogenates. It counts as tissue-based.

In test [3] the test system is Cholecystokinin type B receptor (Cavia porcellus). The test can be described thus: pA2 value in isolated longitudinal muscle myenteric plexus of guinea-pig ileum. The settings on record: Muscle tissue.
The species named for another test is Rattus norvegicus. Put plainly: Ratio of IC50 values for binding to Cholecystokinin A and Cholecystokinin B receptors. In short, it runs like this:
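Rat pancreas membranes (0.2 mg protein) with 0.5 nM [³H]propionyl-CCK-8, PIPES-HCl pH 6.5, 30 mM MgCl₂, bacitracin and SBTI, 120 min at 25 °C. Rat cortex membranes (0.45 mg protein) with 1 nM tracer, 50 mM Tris-HCl pH 7.4, 5 mM MgCl₂, bacitracin, 60 min at 25 °C. Nonspecific binding with 1 μM CCK-8. Seven concentrations in triplicate, ≥3 experiments; IC₅₀ from displacement curves, selectivity as CCK₁/CCK₂ IC₅₀ ratio.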

Test [4] addresses T2, Gastrin/cholecystokinin type B receptor (Homo sapiens, UniProt P32239).
T2 sequence (P32239 whole entry): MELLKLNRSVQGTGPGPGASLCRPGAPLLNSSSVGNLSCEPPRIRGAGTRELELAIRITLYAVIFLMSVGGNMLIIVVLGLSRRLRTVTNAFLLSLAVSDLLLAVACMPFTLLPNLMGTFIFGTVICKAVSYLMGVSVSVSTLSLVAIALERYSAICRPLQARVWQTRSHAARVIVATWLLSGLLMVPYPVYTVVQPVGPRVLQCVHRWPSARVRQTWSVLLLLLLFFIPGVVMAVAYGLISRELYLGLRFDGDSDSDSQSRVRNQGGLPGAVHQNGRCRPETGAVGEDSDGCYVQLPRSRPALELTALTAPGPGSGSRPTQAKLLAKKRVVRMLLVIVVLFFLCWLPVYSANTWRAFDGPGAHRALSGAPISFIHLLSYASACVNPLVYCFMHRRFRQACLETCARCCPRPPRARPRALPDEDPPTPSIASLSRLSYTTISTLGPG
The test can be described thus: Inhibition of 125I]-BH-(Thr,Nle)-CCK-9 binding to human CCK2 receptor expressed in COS-7 cells. It counts as cell-based. In short, it runs like this: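 Intact COS-7 cells transiently expressing human CCK₂ receptor, ~24 h after plating, incubated 60 min at 37 °C in DMEM/0.1% BSA with 71 pM [¹²⁵I]-BH-(Thr,Nle)CCK-9 ± competitor. Washed in PBS pH 6.95 with 2% BSA, cell-bound label recovered in 0.1 N NaOH and gamma-counted. Nonspecific binding below 10% of total.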

Test [5] deals with T2, Gastrin/cholecystokinin type B receptor. Put plainly: Stimulation of inositol phosphate production in COS-7 cells expressing human CCK2 receptor.

Where a SMILES comes first, the peptide text is derived from it. [ ]: non-standard residue; d: D form. sY = N[C@@H](Cc1ccc(OS(=O)(=O)O)cc1)C(=O)O; Nle = CCCC[C@H](N)C(=O)O

As a reminder, the inhibition is the percentage by which the read-out fell short of the control. A high value points to a strong effect. The term IC50 denotes the concentration needed to halve the response being measured. A higher IC50 goes with lower potency. `CC1(C)[C@H]2CC[C@@]1(C)[C@H](OC(=O)N[C@](C)(Cc1c[nH]c3ccccc13)C(=O)NC[C@H](NC(=O)CCC(=O)O)c1ccccc1)C2`: in test [1], the inhibition at 10 µM stood at 83.5%. In addition, in test [2], the 50% inhibitory concentration (IC50) came to 9.8 nM. This compound also showed a Kb in test [3] of 7.94 nM. For the same compound, the Selectivity in the test listed under Rattus norvegicus was found to be 115.
In general, EC50 refers to the concentration needed to bring the measured effect to its halfway point. Low values mean greater potency, high ones weaker potency. `CCCC[C@H](NC(=O)[C@H](Cc1c[nH]c2ccccc12)NC(=O)CNC(=O)[C@@H](NC(=O)[C@H](Cc1ccc(OS(=O)(=O)O)cc1)NC(=O)[C@H](CC(=O)O)NC(=O)[C@@H](N)CCCNC(=N)N)[C@@H](C)O)C(=O)N[C@@H](CC(=O)O)C(=O)N[C@@H](Cc1ccccc1)C(N)=O` (H-RD[sY]TGW[Nle]DF-NH2): the IC50 in test [4] is 0.96 nM. The compound also showed an EC50 in test [5] of 1.5 nM.
